The list is not random: actives were taken first. Their share in the collection is about 3.5%.
MrgX1 antag – antagonists of human MrgX1 receptor | Q96LB2 | MRGX1-HEK293 calcium flux, Fluo-4, BAM8-22 antagonism; active compounds read low | B-score at 10 µM | 310,000 tested, 1.3% active;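 active means calcium-response B-score plate-corrected more than 3 library SD below zero, starting fluorescence within 5 deviations, no agonist response on first addition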;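 further: peak minus trough fluorescence over baseline after final BAM8-22 challenge near maximal dose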
Target sequence (Q96LB2 whole entry, looked up): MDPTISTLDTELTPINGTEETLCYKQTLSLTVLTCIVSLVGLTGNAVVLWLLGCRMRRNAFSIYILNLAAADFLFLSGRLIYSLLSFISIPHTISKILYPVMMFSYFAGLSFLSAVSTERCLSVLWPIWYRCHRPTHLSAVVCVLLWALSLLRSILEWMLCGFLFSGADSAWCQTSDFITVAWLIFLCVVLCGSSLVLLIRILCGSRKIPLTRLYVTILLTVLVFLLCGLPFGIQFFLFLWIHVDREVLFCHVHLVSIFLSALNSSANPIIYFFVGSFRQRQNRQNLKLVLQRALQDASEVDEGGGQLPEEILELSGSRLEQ
MrgX1 allo act – human MrgX1 positive allosteric modulation, primary screen; B-score at 10 µM; Q96LB2; MrgX1-HEK293, Fluo-4 calcium flux, FDSS; active compounds read high; 310,000 tested, 0.63% active; AID 588675;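 active means plate-corrected calcium response at least 3 library SD above typical, normal starting fluorescence, not activating the receptor alone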;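 further: compound read alongside a low EC10 to EC30 dose of BAM8-22 agonist; peak minus trough fluorescence over baseline measured at the second addition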
RGS4 act – potentiators or activators of RGS4; HEK293 M3R/inducible RGS4, carbachol calcium flux Fluo4; active compounds read low; B-score at 10 µM; 310,000 tested, 0.92% active; AID 463111;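 active means B-score of the integrated calcium signal more than 4 SD below the library mean, with starting fluorescence not abnormally high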;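 further: negative B-score means reduced calcium response which marks RGS4 activation or potentiation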
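Material: Inducible-RGS4 HEK293 cells carrying M3 receptor; also added: carbachol at ECmax as muscarinic agonist stimulus; incubation: compound preincubation 20 min at room temperature before agonist; signal: Fluo4-AM (2 µM) calcium-flux fluorescence, kinetic read; measure: integrated calcium ratio converted to B score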
RGS4 inh – human RGS4 inhibition; P49798; HEK293 M3R/RGS4 inducible, Fluo-4 calcium flux; active compounds read high; triggered by carbachol at its EC20; B-score at 10 µM; 310,000 tested, 0.45% active; AID 463165;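 active means B-score, a plate-corrected calcium signal, over three deviations above library mean, with baseline fluorescence within five deviations of library mean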;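 further: RGS4 expression induced by doxycycline in cells with stable M3 receptor; B-score is computed from the integrated fluorescence ratio over baseline after carbachol; higher B-score means a larger calcium signal and so more RGS4 inhibition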
Target sequence (P49798 whole entry, looked up): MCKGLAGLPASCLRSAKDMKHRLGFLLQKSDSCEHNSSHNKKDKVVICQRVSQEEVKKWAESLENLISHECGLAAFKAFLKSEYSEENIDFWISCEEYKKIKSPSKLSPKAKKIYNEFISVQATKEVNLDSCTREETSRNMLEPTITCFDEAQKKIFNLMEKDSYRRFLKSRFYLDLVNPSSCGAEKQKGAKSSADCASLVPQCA
MrgX1 agonist – agonists of human MrgX1 receptor | AID 588627 | 310,000 tested, 0.44% active | MrgX1-HEK293 cells, Fluo-4 calcium fluorescence, agonist mode; active compounds read high | Q96LB2 | B-score at 10 µM;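 active means calcium response B-score plate-corrected fluorescence ratio at least 3 library SD, with starting fluorescence B-score inside 5 SD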
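Assay system: stable human MrgX1 HEK293 cell line. Quantity: 15,000 cells per well. Schedule: cells plated overnight, dye loaded 0.5 h 37 °C, 0.5 h room temperature. Detection: Fluo-4 NW calcium-flux fluorescence, kinetic read. Read-out basis: peak-minus-minimum fluorescence over baseline, converted to B scores. Control set: positive and negative control wells on each plate.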
MrgX1 ant reconf – human MrgX1 receptor antagonism, re-confirmation screen | shares compounds with MrgX1 antag | MrgX1-HEK293, BAM8-22 calcium flux, Fluo-4; active compounds read low | remaining BAM8-22 calcium response % of control (active compounds read low), % at 10 µM | 2,300 tested, 19% active | AID 602420;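 active means remaining agonist calcium response no higher than 100% minus 3 SD of agonist-only control wells, with starting fluorescence near control levels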;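 further: agonist BAM8-22 given at a near maximal EC90 to ECmax level; peak minus minimum fluorescence divided by baseline after agonist addition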
HEK293 Ca flux – MrgX1 antagonist counter-screen hit in parental HEK293 cells; fluorescence ratio F(max-min)/F0 at 10 µM; 4,000 tested, 2% active; shares compounds with MrgX1 antag; Fluo-4 calcium fluorescence, FDSS; AID 624111;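 active means duplicate-averaged calcium fluorescence ratio at least three times the standard deviation of buffer wells, a nonspecific response in parental cells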
HEK293 Ca counter – counter-screen for MrgX1 allosteric activators: effect in parental HEK293 cells. fluorescence ratio F(max-min)/F0 at 10 µM. shares compounds with MrgX1 antag. parental HEK293 calcium flux, Fluo-4 fluorescence ratio; active compounds read high. 4,000 tested, 0.4% active;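 active means calcium fluorescence ratio, averaged over duplicates, at least 3 SD of the buffer-well ratio, meaning a nonspecific response in receptor-free cells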;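 further: untransfected parental HEK293 lacking MrgX1 used as counterscreen for MrgX1 allosteric activators; fluorescence change taken during the second addition on a kinetic imager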
HEK293 Ca cntr2 – counter-screen for MrgX1 activators: effect in parental HEK293 cells; shares compounds with MrgX1 antag; fluorescence ratio F(max-min)/F0 at 10 µM; Fluo-4 calcium fluorescence (FDSS); active compounds read high; 4,000 tested, 8.7% active;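 active means calcium fluorescence ratio at least three times the spread of buffer wells, meaning a non-specific response in parental cells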
Hits are given with their value; 0 = inactive; - = not tested or not shown.

SMILES	MrgX1 antag	MrgX1 allo act	RGS4 act	RGS4 inh	MrgX1 agonist	MrgX1 ant reconf	HEK293 Ca flux	HEK293 Ca counter	HEK293 Ca cntr2
O=C(CSc1n[nH]c(-c2ccncc2)n1)Nc1ccc(Br)cc1	0	0	0	0	0	-	-	-	-
CN(C)S(=O)(=O)c1ccc(NC(=O)CN2CCCc3ccccc32)cc1	0	0	0	0	0	-	-	-	-
CCCCN(CCO)c1ncnc2sc(-c3ccccc3)cc12	0	0	0	0	0	-	-	-	-
Cc1cc(C)n(C(C)CC(=O)Nc2ccc3c(c2)OCO3)n1 (stereo not drawn)	0	0	0	0	0	-	-	-	-
Cc1noc(C)c1C(=O)NCCCN1CCCC1=O	-4.86	0	0	0	0	80.8%	0	0	0
CCN(Cc1ccccc1)C(c1cccs1)c1nnnn1C1CCCCC1 (stereo not drawn)	0	0	0	0	0	-	-	-	-
O=C(CCCN1C(=O)S/C(=C/C=C/c2ccccc2)C1=O)Nc1ccc(C(=O)O)cc1	0	0	0	0	0	-	-	-	-
COC(=O)c1ccc(Oc2ccc(S(=O)(=O)N3CCCCC3)cc2N)cc1	-4.89	0	0	0	0	0	0	0	0
Cc1ccc(C(=O)CN2C(=O)C(=O)N(Cc3ccccc3)C2=O)cc1	-6.4	0	0	0	0	80%	0	0	0
COc1ccc(C)cc1-n1nnnc1SCC(=O)Nc1cccnc1Cl	-5.94	0	0	0	0	0	0	0	0
COc1cc(OC)c(C(=O)NC23CC4CC(CC(C4)C2)C3)cc1OC	0	0	0	0	0	-	-	-	-
COc1ccc(NC(=O)Cn2nnc(-c3ccccc3NC(=O)c3cccs3)n2)cc1	-7	0	0	0	0	0	0	0	0
Nc1cc(=O)nc(SCC(=O)Nc2ccccc2Cl)n1-c1ccccc1	0	0	0	0	0	-	-	-	-
CC(C)C[C@H](NC(=O)N1CCn2c1nc1ccccc12)C(=O)N[C@@H](C(=O)O)c1ccccc1	0	0	0	0	0	-	-	-	-
Cc1[nH]c2ccccc2c1C(=O)CN1CCC(C(N)=O)(N2CCCCC2)CC1	-5.8	0	0	0	0	0	0	0	0
O=C(NC(=Nc1nc2ccccc2o1)NC(=O)c1ccccc1)c1ccccc1	0	0	0	0	0	-	-	-	-
CCCCC1C(=O)CC[C@H]2[C@@H]1CC(=O)[C@@H]2C/C=C\CCCC(=O)O (stereo partly drawn)	0	0	0	0	0	-	-	-	-
O=C(C1CCCN1S(=O)(=O)c1cccc2nsnc12)N1CCCCCC1 (stereo not drawn)	0	0	0	0	0	-	-	-	-
C=CCn1c(N)nc2ccccc21	-4.61	0	0	0	0	0	0	0	0
Cn1c(C(=O)N2CCc3ccccc3C2)cc2c(=O)n3ccccc3nc21	-5.8	0	0	0	0	0	0	0	0
Cc1ccc(C)c(S(=O)(=O)N2CCN(C(=O)c3cccnc3)CC2)c1	-11.3	0	0	0	0	0	0	0	0
COc1ccc(-c2cc(-c3ccccc3)nc(-c3ccc4c(c3)NC(=O)CO4)c2)cc1	-5.86	0	0	0	0	0	0	0	0
COc1ccc(-c2csc(NC(=O)CSc3nc(C)nc4sc(C(=O)O)c(C)c34)n2)cc1	-6.43	0	0	0	0	71.5%	0	0	0
CCOc1cc(N2CCOCC2)c(OCC)cc1NC(=O)c1ccc(C)cc1	-12	0	0	0	0	0	0	0	0
CCCCC(=O)Nc1ccc(C(=O)N(CC)c2ccccc2C)cc1	-7	0	0	0	0	0	0	0	0
SMILES	MrgX1 antag	MrgX1 allo act	RGS4 act	RGS4 inh	MrgX1 agonist	MrgX1 ant reconf	HEK293 Ca flux	HEK293 Ca counter	HEK293 Ca cntr2
O=C(Cc1ccccc1Cl)Nc1nc2ccccc2[nH]1	0	0	0	0	0	-	-	-	-
Oc1c(Br)cc(Br)cc1CNc1cnc2ccccc2c1	0	0	0	0	0	-	-	-	-
COc1ccc(S(=O)(=O)N2CCOCC2)cc1NC(=O)Cn1nnc2ccccc2c1=O	0	0	0	0	0	-	-	-	-
CCCc1cc(=O)n2[nH]c(NCc3cccs3)nc2n1	-11	0	0	0	0	0	0	0	0
Cc1cc(O)c(C(C)C)cc1N=Nc1ccccc1C(=O)O	0	0	0	0	0	-	-	-	-
CCCCCNC(=O)c1cc(S(=O)(=O)N2CCCCC2)ccc1F	-7.9	0	0	0	0	0	0	0	0
O=C(Nc1cccc(F)c1)Nc1ccnn1C1CCN(C(=O)c2cscn2)CC1	-7.3	0	0	0	0	0	0	0	0
CC1CCN(C(C(=O)Nc2ccc(C(C)C)cc2)c2ccc3c(c2)OCO3)CC1 (stereo not drawn)	-5.36	0	0	0	0	0	0	0	0
CC(C)(C)NC(=O)c1cccc(NC(=O)c2ccc3c(c2)C(=O)N(C(C)(C)C)C3=O)c1	-11	0	-7.1	0	0	79%	0	0	0
C=CCOc1ccc(Br)cc1CNC(C)(C)C	0	0	0	0	0	-	-	-	-
c1ccc(CN2CCN(C3=Nc4cccc5cccc3c45)CC2)cc1	-	-	0	0	-	-	-	-	-
C=CCOc1c(Cl)cc(C(=S)N2CCCC2)cc1OCC	-6.92	0	0	0	0	0	0	0	0
Nc1c(C(=O)N/N=C/c2cccnc2)oc2nc(-c3ccco3)cc(-c3ccco3)c12	0	0	0	0	0	-	-	-	-
COc1ccc(OC)c(NC(=O)Nc2cccc3ccccc23)c1	-4.57	0	0	0	0	0	0	0	0
Cc1ccc(C)c(S(=O)(=O)N2CCN(C(=O)Cc3ccccc3)CC2)c1	0	0	0	0	0	-	-	-	-
CCN(CC)C(=O)Cn1ccc(NC(C)=O)nc1=O	0	0	0	0	0	-	-	-	-
Cc1cccc(OCc2n[nH]c(=S)n2Cc2ccccc2)c1	0	0	0	0	0	-	-	-	-
CCOc1cc(-c2cc(-c3ccc(C)o3)nc(N)c2C#N)ccc1O	0	0	0	0	0	-	-	-	-
CCOC(=O)CSc1[nH]c2cc(OC)ccc2c1[N+](=O)[O-]	0	0	0	0	0	-	-	-	-
COc1ccccc1C(=O)NC(=S)NNC(=O)c1sc2ccccc2c1Cl	-12.3	0	-9.07	0	0	0	0	0	0
C=CCOc1c(Br)cc(CNn2nnnc2N)cc1OCC	-4.8	0	0	0	0	0	0	0	0
Cc1ccc(C(=O)NCc2ccco2)cc1	-5.32	0	0	0	0	0	0	0	0
